Laboratory results: ChEMBL document CHEMBL1122285, “New myocardial imaging agents: stabilization of radioiodine as a terminal vinyl iodide moiety on tellurium fatty acids” (J Med Chem, 1983)
“And” between values parts separate entries of the source, which are not always exact repeats. Equal values may be shown once.

What was measured:
[1] = tested on: Rattus norvegicus; assay: Tested for distribution of radioactivity of iodine 125 in blood of rat after 5 min of intravenous administration; format: ADME, organism-based; conditions: in vivo
Procedure, shortened: (§1)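 Fischer 344 rats, four per time point, under ether anaesthesia. Each received ~8.6 μCi of 125I-labelled fatty acid (sp act ~20 mCi/mmol) by lateral tail vein in 0.5 mL 6% bovine serum albumin with 10% final ethanol, filtered before injection. Percent injected dose/g was calculated against injectate standards and reported as mean (range). Thyroid weight was taken as body weight × 7.5 mg/100 g.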

[2] = tested on: Rattus norvegicus; assay: Tested for distribution of radioactivity iodine 125 in heart of rat after 30 min of intravenous administration (value in parentheses indicates range); format: ADME, organism-based; conditions: in vivo, 0.5 h; procedure, shortened: as §1
[3] = tested on: Rattus norvegicus; assay: Tested for distribution of radioactivity of tellurium-123 in heart of rat after 30 min of intravenous administration; format: ADME, organism-based; conditions: in vivo, 0.5 h
Procedure, shortened: (§2)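 123mTe-labelled fatty acid (sp act ~20 mCi/mmol), ~6.8–8.4 μCi per rat, was given by lateral tail vein in 0.5 mL 6% BSA with 10% final ethanol to ether-anaesthetised Fischer 344 rats, four per time point. Tissue activity is expressed as mean % injected dose/g (range) against injectate standards.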

[4] = tested on: Rattus norvegicus; assay: Tested for distribution of radioactivity of iodine 125 in kidney of rat after 3 days of intravenous administration; format: ADME, organism-based; conditions: in vivo, 72 h; procedure, shortened: as §1
[5] = tested on: Rattus norvegicus; assay: Tested for distribution of radioactivity of tellurium-123 in heart of rat after 60 min of intravenous administration; format: ADME, organism-based; conditions: in vivo, 1 h; procedure, shortened: as §2
[6] = tested on: Rattus norvegicus; assay: Tested for distribution of radioactivity of tellurium-123 in kidney of rat after 5 min of intravenous administration; format: ADME, organism-based; conditions: in vivo; procedure, shortened: as §2
[7] = tested on: Rattus norvegicus; assay: Tested for distribution of radioactivity of iodine 125 in blood of rat after 3 days of intravenous administration; format: ADME, organism-based; conditions: in vivo, 72 h; procedure, shortened: as §1
[8] = tested on: Rattus norvegicus; assay: Tested for distribution of radioactivity of iodine 125 in liver of rat after 60 min of intravenous administration; format: ADME, organism-based; conditions: in vivo, 1 h; procedure, shortened: as §1
[9] = tested on: Rattus norvegicus; assay: Tested for distribution of radioactivity of tellurium-123 in lungs of rat after 5 min of intravenous administration; format: ADME, organism-based, Lung; conditions: in vivo; procedure, shortened: as §2
[10] = tested on: Rattus norvegicus; assay: Tested for distribution of radioactivity of tellurium-123 in liver of rat after 60 min of intravenous administration; format: ADME, organism-based; conditions: in vivo, 1 h; procedure, shortened: as §2
[11] = tested on: Rattus norvegicus; assay: Tested for distribution of radioactivity iodine 125 in heart of rat after 4 hours of intravenous administration; format: ADME, organism-based; conditions: in vivo; procedure, shortened: as §1
[12] = Tested for distribution of radioactivity of iodine 125 in kidney of rat after 60 min of intravenous administration; format: ADME; conditions: in vivo, 1 h; procedure, shortened: as §1
[13] = tested on: Rattus norvegicus; assay: Tested for distribution of radioactivity of iodine 125 in liver of rat after 30 min of intravenous administration; format: ADME, organism-based; conditions: in vivo, 0.5 h; procedure, shortened: as §1
[14] = tested on: Rattus norvegicus; assay: Tested for distribution of radioactivity of tellurium-123 in blood of rat after 5 min of intravenous administration; format: ADME, organism-based; conditions: in vivo; procedure, shortened: as §2
[15] = tested on: Rattus norvegicus; assay: Tested for distribution of radioactivity of iodine 125 in thyroid of rat after 30 min of intravenous administration; format: ADME, organism-based, Thyroid gland; conditions: in vivo, 0.5 h; procedure, shortened: as §1
[16] = tested on: Rattus norvegicus; assay: Tested for distribution of radioactivity of iodine 125 in lungs of rat after 60 min of intravenous administration; format: ADME, organism-based, Lung; conditions: in vivo, 1 h; procedure, shortened: as §1
[17] = tested on: Rattus norvegicus; assay: Tested for distribution of radioactivity of tellurium-123 in blood of rat after 60 min of intravenous administration; format: ADME, organism-based; conditions: in vivo, 1 h; procedure, shortened: as §2
[18] = tested on: Rattus norvegicus; assay: Tested for distribution of radioactivity in heart of rat after 2 hours of intravenous administration; format: ADME, organism-based; conditions: in vivo; procedure, shortened: as §1
[19] = tested on: Rattus norvegicus; assay: Tested for distribution of radioactivity of iodine 125 in lungs of rat after 5 min of intravenous administration; format: ADME, organism-based, Lung; conditions: in vivo; procedure, shortened: as §1
[20] = tested on: Rattus norvegicus; assay: Tested for distribution of radioactivity of tellurium-123 in heart of rat after 5 min of intravenous administration; format: ADME, organism-based; conditions: in vivo; procedure, shortened: as §2
[21] = tested on: Rattus norvegicus; assay: Tested for distribution of radioactivity of iodine 125 in blood of rat after 30 min of intravenous administration; format: ADME, organism-based; conditions: in vivo, 0.5 h; procedure, shortened: as §1
[22] = tested on: Rattus norvegicus; assay: Tested for distribution of radioactivity of tellurium-123 in liver of rat after 5 min of intravenous administration; format: ADME, organism-based; conditions: in vivo; procedure, shortened: as §2
[23] = tested on: Rattus norvegicus; assay: Tested for distribution of radioactivity of iodine 125 in kidney of rat after 5 min of intravenous administration; format: ADME, organism-based; conditions: in vivo; procedure, shortened: as §1
[24] = tested on: Rattus norvegicus; assay: Tested for distribution of radioactivity of tellurium-123 in blood of rat after 30 min of intravenous administration; format: ADME, organism-based; conditions: in vivo, 0.5 h; procedure, shortened: as §2
[25] = tested on: Rattus norvegicus; assay: Tested for distribution of radioactivity of iodine 125 in heart of rat after 5 min of intravenous administration; format: ADME, organism-based; conditions: in vivo; procedure, shortened: as §1
[26] = tested on: Rattus norvegicus; assay: Tested for distribution of radioactivity of tellurium-123 in lungs of rat after 60 min of intravenous administration; format: ADME, organism-based, Lung; conditions: in vivo, 1 h; procedure, shortened: as §2
[27] = tested on: Rattus norvegicus; assay: Tested for distribution of radioactivity of tellurium-123 in liver of rat after 30 min of intravenous administration; format: ADME, organism-based; conditions: in vivo, 0.5 h; procedure, shortened: as §2
[28] = tested on: Rattus norvegicus; assay: Tested for distribution of radioactivity of tellurium-123 in kidney of rat after 30 min of intravenous administration; format: ADME, organism-based; conditions: in vivo, 0.5 h; procedure, shortened: as §2
[29] = tested on: Rattus norvegicus; assay: Tested for distribution of radioactivity iodine 125 in heart of rat after 3 days intravenous administration; format: ADME, organism-based; conditions: in vivo, 72 h; procedure, shortened: as §1
[30] = tested on: Rattus norvegicus; assay: Tested for distribution of radioactivity of iodine 125 in blood of rat after 2 hour of intravenous administration; format: ADME, organism-based; conditions: in vivo; procedure, shortened: as §1
[31] = tested on: Rattus norvegicus; assay: Tested for distribution of radioactivity of iodine 125 in thyroid of rat after 60 min of intravenous administration; format: ADME, organism-based, Thyroid gland; conditions: in vivo, 1 h; procedure, shortened: as §1
[32] = tested on: Rattus norvegicus; assay: Tested for distribution of radioactivity of tellurium-123 in kidney of rat after 60 min of intravenous administration; format: ADME, organism-based; conditions: in vivo, 1 h; procedure, shortened: as §2
[33] = tested on: Rattus norvegicus; assay: Tested for distribution of radioactivity of iodine 125 in blood of rat after 60 min of intravenous administration; format: ADME, organism-based; conditions: in vivo, 1 h; procedure, shortened: as §1
[34] = tested on: Rattus norvegicus; assay: Tested for distribution of radioactivity of iodine 125 in lungs of rat after 30 min of intravenous administration; format: ADME, organism-based, Lung; conditions: in vivo, 0.5 h; procedure, shortened: as §1
[35] = tested on: Rattus norvegicus; assay: Tested for distribution of radioactivity of iodine 125 in kidney of rat after 2 hours of intravenous administration; format: ADME, organism-based; conditions: in vivo; procedure, shortened: as §1
[36] = tested on: Rattus norvegicus; assay: Tested for distribution of radioactivity of iodine 125 in kidney of rat after 4 hours of intravenous administration; format: ADME, organism-based; conditions: in vivo; procedure, shortened: as §1
[37] = tested on: Rattus norvegicus; assay: Tested for distribution of radioactivity iodine 125 in heart of rat after 60 min of intravenous administration; format: ADME, organism-based; conditions: in vivo, 1 h; procedure, shortened: as §1
[38] = tested on: Rattus norvegicus; assay: Tested for distribution of radioactivity of iodine 125 in liver of rat after 2 hr of intravenous administration; format: ADME, organism-based; conditions: in vivo; procedure, shortened: as §1
[39] = tested on: Rattus norvegicus; assay: Tested for distribution of radioactivity of iodine 125 in blood of rat after 4 hours of intravenous administration; format: ADME, organism-based; conditions: in vivo; procedure, shortened: as §1
[40] = tested on: Rattus norvegicus; assay: Tested for distribution of radioactivity of iodine 125 in kidney of rat after 30 min of intravenous administration; format: ADME, organism-based; conditions: in vivo, 0.5 h; procedure, shortened: as §1
[41] = tested on: Rattus norvegicus; assay: Tested for distribution of radioactivity of iodine 125 in thyroid of rat after 5 min of intravenous administration; format: ADME, organism-based, Thyroid gland; conditions: in vivo; procedure, shortened: as §1
[42] = tested on: Rattus norvegicus; assay: Tested for distribution of radioactivity of iodine 125 in liver of rat after 3 days of intravenous administration; format: ADME, organism-based; conditions: in vivo, 72 h; procedure, shortened: as §1
[43] = tested on: Rattus norvegicus; assay: Tested for distribution of radioactivity of iodine 125 in liver of rat after 4 hr of intravenous administration; format: ADME, organism-based; conditions: in vivo; procedure, shortened: as §1
[44] = tested on: Rattus norvegicus; assay: Tested for distribution of radioactivity of tellurium-123 in lungs of rat after 30 min of intravenous administration; format: ADME, organism-based, Lung; conditions: in vivo, 0.5 h; procedure, shortened: as §2
[45] = tested on: Rattus norvegicus; assay: Tested for distribution of radioactivity of iodine 125 in lungs of rat after 2 hours of intravenous administration; format: ADME, organism-based, Lung; conditions: in vivo; procedure, shortened: as §1
[46] = tested on: Rattus norvegicus; assay: Tested for distribution of radioactivity of iodine 125 in lungs of rat after 3 days of intravenous administration; format: ADME, organism-based, Lung; conditions: in vivo, 72 h; procedure, shortened: as §1
[47] = tested on: Rattus norvegicus; assay: Tested for distribution of radioactivity of iodine 125 in liver of rat after 5 min of intravenous administration; format: ADME, organism-based; conditions: in vivo; procedure, shortened: as §1

Molecule `O=C(O)CCCCCCCCCCC[Te]CCC/C=C\I` has an Injected dose/g [1] of 0.15%, an Injected dose/g [2] of 1.52% and an Injected dose/g [3] of 1.98%. The Injected dose/g [4] was 0.08%, the Injected dose/g [5] was 1.92% and 0.83% and the Injected dose/g [6] was 1.46% and 1.54%. For the same molecule, the Injected dose/g [7] was 0.03%, the Injected dose/g [8] was 4.39% and the Injected dose/g [9] was 0.91%. It also gave an Injected dose/g [10] of 4.49%, an Injected dose/g [11] of 0.76% and an Injected dose/g [12] of 1.15%. The Injected dose/g [13] was 5.32%, the Injected dose/g [14] was 0.32% and 0.25% and the Injected dose/g [15] was 5.64%. The Injected dose/g [16] was 1.02%, the Injected dose/g [17] was 0.95% and the Injected dose/g [18] was 1.03%. It also gave an Injected dose/g [19] of 0.92%, an Injected dose/g [20] of 2.09% and an Injected dose/g [21] of 0.61%. For the same molecule, the Injected dose/g [22] was 7.78% and 8.26%, the Injected dose/g [23] was 1.01% and the Injected dose/g [24] was 0.84%. The Injected dose/g [25] was 1.46%, the Injected dose/g [26] was 1% and 1.49% and the Injected dose/g [27] was 5.53%. For the same molecule, the Injected dose/g [28] was 1.73% and 1.62%, the Injected dose/g [29] was 0.09% and the Injected dose/g [30] was 0.68%. For the same molecule, the Injected dose/g [31] was 13.41%, the Injected dose/g [32] was 1.85% and the Injected dose/g [33] was 0.69%. It also gave an Injected dose/g [34] of 0.89%, an Injected dose/g [35] of 0.96% and an Injected dose/g [36] of 0.93%. The Injected dose/g [37] was 1.81%, the Injected dose/g [38] was 2.45% and the Injected dose/g [39] was 0.65%. It also gave an Injected dose/g [40] of 1.04%, an Injected dose/g [41] of 1.62% and an Injected dose/g [42] of 0.09%. It also gave an Injected dose/g [43] of 1.95%, an Injected dose/g [44] of 1.03% and an Injected dose/g [45] of 0.81%. The Injected dose/g [46] was 0.1% and the Injected dose/g [47] was 8.78%.
